The results in this text go back to ChEMBL document CHEMBL2146386, “Hispolon attenuates balloon-injured neointimal formation and modulates vascular smooth muscle cell migration via AKT and ERK phosphorylation” (J Nat Prod, 2012).

Molecules are shown by their SMILES. ≈ marks a conversion by molar mass, not a printed value. Calls of active or inactive are those of the source. The calls are words filed in the database; no cut-off is given here.

Broadly, the inhibition is how much of the control response was suppressed. For orientation: IC50 means the midpoint of a concentration-inhibition curve.

The target of data set [1] is Focal adhesion kinase 1 (Rattus norvegicus) (UniProt O35346). Put plainly: Inhibition of FAK phosphorylation in rat A10 cells after 24 hrs by Western blot analysis. The class given is cell-based. The procedure, abridged: (§1)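 A10 VSMC in six-well plates incubated 24 h with 10, 15 and 20 μg/mL in DMEM containing 15% FBS, with 15% FBS as control. Lysed in SDS/DTT buffer at 95 °C. Western blot on PVDF used specific antibodies (p-AKT, PI3K, p-FAK, TIMP-1, TIMP-2), β-actin loading control, ECL detection, and densitometry relative to control as 100%.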

Data set [2] has the same target. Put plainly: Inhibition of FAK-mediated ERK1 phosphorylation in rat A10 cells after 30 mins by Western blot analysis. The class given is cell-based. In outline:
(§2)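 Western blot of A10 VSMC after 30 min exposure to 10, 15 and 20 μg/mL, probed for phosphorylated ERK1/2 alongside total ERK1/2. Serum-stimulated cells served as comparison. ECL detection.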
(In general: Immunoblotting shows a protein as a band on a membrane.)

For data set [3] the target is unchanged. Briefly: Inhibition of FAK-mediated FBS-induced cell migration of rat A10 cells at 15 ug/mL after 18 hrs by scratch-wound assay. It is filed as cell-based. The procedure, abridged:
(§3)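 A10 VSMC (3 × 10^4) grown to 80–90% confluence in six-well plates, and the monolayer centre scraped with a micropipet tip. After a PBS wash, cells were exposed to 10, 15 or 20 μg/mL and photographed at 18 h. Cells crossing lines drawn at the original wound edges were counted in six random fields per triplicate treatment. Three experiments.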

Data set [4] has as its system A10. Put plainly: Induction of cell cycle arrest in rat A10 cells assessed as S phase cells at 10 to 40 ug/mL after 24 hrs by PI-staining based flow cytometric analysis relative to vehicle-treated control. Conditions: a10, 24 h. The procedure, abridged:
(§4)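 A10 VSMC treated 24 h with 10–60 μg/mL in 15% FBS, with […] alone as control. Cells harvested with trypsin-EDTA, fixed in 70% ethanol and stained with propidium iodide plus RNase A and Nonidet P-40 for at least 30 min on ice in the dark. Three experiments.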
(In general: In flow cytometry, cells or beads pass a laser one at a time.)

Data set [5] has as its target Focal adhesion kinase 1 (Rattus norvegicus) (UniProt O35346). Put plainly: Inhibition of FAK in rat A10 cells assessed as inhibition of serum-induced PI3K expression after 24 hrs by Western blot analysis. The class given is cell-based. In outline: as §1
The target is the same in data set [6]. Put plainly: Inhibition of FAK-mediated ERK2 phosphorylation in rat A10 cells after 30 mins by Western blot analysis. It is filed as cell-based. In outline: as §2
Data set [7] concerns Rattus norvegicus. Put plainly: Antirestenotic activity in Sprague-Dawley rat assessed as reduction in balloon injury-induced neointimal:[…] area ratio in carotid artery at 10 mg/mL, administered topically measured after 2 weeks by hematoxylin and eosin staining method relative to vehicle-treated control. The class given is functional. On the set-up: scale not given: the % may be the effect or the level left. The procedure, abridged:
(§5)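 Male Sprague–Dawley rats (350–400 g) underwent carotid balloon injury, 8 per group: untreated injury control or a 10 or 20 mg/mL solution. Sham controls were included. Vessels were embedded, cut into 10 μm sections and stained with H&E. The neointimal:media area ratio was measured by computerized image analysis. Two separate experiments.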

The subject of data set [8] is A10. Briefly: Upregulation of TIMP2 expression in rat A10 cells after 24 hrs by Western blot analysis. It is filed as functional, cell-based. In outline:
as §1

Data set [9] deals with Rattus norvegicus. Put plainly: Antirestenotic activity in Sprague-Dawley rat assessed as reduction in balloon injury-induced PCNA expression in carotid artery at 10 and 20 mg/mL, administered topically measured after 2 weeks by immunohistochemistry.
For data set [10], the target named is Focal adhesion kinase 1 (Rattus norvegicus) (UniProt O35346). Briefly: Inhibition of FAK-mediated MMP2 activity in rat A10 cells after 24 hrs by zymographic analysis. The class given is cell-based. In outline:
(§6)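 Culture medium of A10 VSMC treated 24 h was electrophoresed (120 V, 90 min) in 10% SDS-PAGE with 0.1% gelatin. Gels were washed in 2.5% Triton X-100, then incubated overnight (12–15 h) at 37 °C in 40 mM Tris-HCl pH 8.0 with 10 mM CaCl2 and 1% NaN3. Stained with Coomassie blue and destained.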

In data set [11] the test system is A10. Put plainly: Antiproliferative activity against rat A10 cells at 5 to 25 ug/mL after 24 hrs by MTT assay relative to control. It is filed as cell-based. The settings on record: a10, 24 h. In outline:
(§7)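 A10 rat aortic VSMC seeded at 1 × 10^4 cells/well in DMEM with 10% FBS for 24 h, washed, then exposed for 24 h to 10% FBS alone or serial dilutions (5–40 μg/mL). MTT added (3 mg/mL stock in PBS) for 2 h at 37 °C, formazan dissolved in DMSO, absorbance read at 570 nm. Three separate experiments.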
In general terms: Formazan colour is commonly taken as a measure of viable cells.

For data set [12], the target named is Focal adhesion kinase 1 (Rattus norvegicus) (UniProt O35346). Briefly: Inhibition of FAK-mediated FBS-induced migration of rat A10 cells at 15 and 20 ug/mL after 18 hrs by transwell assay. The class given is cell-based. In outline:
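Trans-well chambers with 6.5 mm polycarbonate filters, 8 μm pores. A10 VSMC (4 × 10^5 mL−1) with 0–20 μg/mL in serum-free DMEM were placed in the upper chamber for 18 h at 37 °C. Cells on the lower filter surface were methanol-fixed, Giemsa-stained and counted at 200× in 10 random fields. Three experiments in duplicate.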

Data set [13] has the same target. Briefly: Inhibition of FAK-mediated FBS-induced cell migration of rat A10 cells at 20 ug/mL after 18 hrs by scratch-wound assay. It is filed as cell-based. In outline: as §3
Data set [14] has as its system A10. Briefly: Upregulation of TIMP1 expression in rat A10 cells after 24 hrs by Western blot analysis. It is filed as functional, cell-based. The procedure, abridged:
as §1

The test system of data set [15] is Rattus norvegicus. Put plainly: Antirestenotic activity in Sprague-Dawley rat assessed as reduction in balloon injury-induced neointimal:[…] area ratio in carotid artery at 20 mg/mL, administered topically measured after 2 weeks by hematoxylin and eosin staining method relative to vehicle-treated control. On the set-up: scale not given: the % may be the effect or the level left. The class given is functional. In outline: as §5

Data set [16] concerns the target Focal adhesion kinase 1 (Rattus norvegicus) (UniProt O35346). Briefly: Inhibition of FAK in rat A10 cells assessed as inhibition of serum-induced AKT phosphorylation after 24 hrs by Western blot analysis. The class given is cell-based. In outline:
as §1

The test system of data set [17] is A10. Briefly: Antiproliferative activity against rat A10 cells at 30 to 40 ug/mL after 24 hrs by MTT assay relative to control. It is filed as cell-based. The settings on record: a10, 24 h. The procedure, abridged: as §7
Data set [18] concerns A10. Briefly: Induction of apoptosis in rat A10 cells assessed as sub-G1 cells at 10 to 40 ug/mL after 24 hrs by PI-staining based flow cytometric analysis relative to vehicle-treated control. The class given is cell-based. The settings on record: a10, 24 h. The procedure, abridged:
as §4

Data set [19] deals with Focal adhesion kinase 1 (Rattus norvegicus) (UniProt O35346). Put plainly: Inhibition of FAK-mediated FBS-induced cell migration of rat A10 cells at 10 ug/mL after 18 hrs by scratch-wound assay. The class given is cell-based. In outline: as §3
Data set [20] has as its system A10. Briefly: Antiproliferative activity against rat A10 cells after 24 hrs by MTT assay. The class given is cell-based. The procedure, abridged:
as §7

The target of data set [21] is Focal adhesion kinase 1 (Rattus norvegicus) (UniProt O35346). Put plainly: Inhibition of FAK-mediated […] activity in rat A10 cells after 24 hrs by zymographic analysis. It is filed as cell-based. The procedure, abridged:
as §6

Sequence of Focal adhesion kinase 1 (Rattus norvegicus) (O35346 whole entry): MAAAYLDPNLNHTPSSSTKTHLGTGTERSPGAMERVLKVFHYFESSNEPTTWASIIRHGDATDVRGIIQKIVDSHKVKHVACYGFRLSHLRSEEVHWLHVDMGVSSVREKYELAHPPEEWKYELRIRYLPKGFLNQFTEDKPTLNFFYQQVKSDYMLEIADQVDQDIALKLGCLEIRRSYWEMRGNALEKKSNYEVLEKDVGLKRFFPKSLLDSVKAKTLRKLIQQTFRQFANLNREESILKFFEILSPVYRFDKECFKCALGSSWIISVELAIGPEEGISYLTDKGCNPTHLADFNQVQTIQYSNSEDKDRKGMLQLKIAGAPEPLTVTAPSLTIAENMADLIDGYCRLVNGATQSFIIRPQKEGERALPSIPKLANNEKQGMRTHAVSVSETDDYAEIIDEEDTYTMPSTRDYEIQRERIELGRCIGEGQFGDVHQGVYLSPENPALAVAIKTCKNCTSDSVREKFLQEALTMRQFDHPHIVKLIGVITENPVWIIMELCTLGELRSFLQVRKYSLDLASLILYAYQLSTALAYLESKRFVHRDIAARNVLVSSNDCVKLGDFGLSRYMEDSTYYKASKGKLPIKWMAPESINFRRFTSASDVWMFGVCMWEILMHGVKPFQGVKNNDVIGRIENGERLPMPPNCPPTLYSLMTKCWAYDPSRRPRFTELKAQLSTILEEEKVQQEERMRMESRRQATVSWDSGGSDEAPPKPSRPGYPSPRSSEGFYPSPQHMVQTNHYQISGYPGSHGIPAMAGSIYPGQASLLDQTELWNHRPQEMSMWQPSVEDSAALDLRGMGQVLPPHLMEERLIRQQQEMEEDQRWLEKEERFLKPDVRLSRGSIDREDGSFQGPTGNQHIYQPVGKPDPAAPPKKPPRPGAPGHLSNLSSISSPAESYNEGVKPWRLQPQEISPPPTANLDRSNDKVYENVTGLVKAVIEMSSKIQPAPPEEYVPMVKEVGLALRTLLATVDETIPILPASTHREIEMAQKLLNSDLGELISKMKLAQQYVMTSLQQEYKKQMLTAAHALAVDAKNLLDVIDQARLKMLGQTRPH

For `CC(=O)/C=C(O)/C=C/c1ccc(O)c(O)c1` [HISPOLON], the inhibition result in data set [1] is “Dose-dependent effect”; in data set [2], “Dose-dependent effect”; in data set [3], 6.51%; in [5] it was “Dose-dependent effect”; in [6], “Dose-dependent effect”; in data set [10], “Dose-dependent effect”. In addition, the inhibition was 43.2% in [13], “Dose-dependent effect” in data set [16], 12% in data set [19] and “Dose-dependent effect” in [21]. Besides, the Activity result in the data set on A10 [4] is “Non-toxic”; in the data set with Rattus norvegicus [7] it was 25%; in the data set on A10 [8] it was “Dose-dependent effect”; in the data set on A10 [11] it was below 10%; with A10 [14], “Dose-dependent effect”; in the data set on Rattus norvegicus [15] it was 58%. Besides, the Activity entry in the data set on A10 [17] is recorded as “Toxic”; with A10 [18], “Non-toxic”; in the data set on A10 [20] (rat, a10, 24 h) it was “Dose-dependent effect”. The outcome in the data set with Rattus norvegicus [9] was Active. Further, the inhibition result in data set [12] was “Active”. In the data set with A10 [20] (Rattus norvegicus, A10, 24 h), the IC50 was 37 µg/mL (≈ 168 µM).
